Data reported in PMC9673105 (Poultry Science, 2022).
Like-named read-outs stand apart in the source and are kept apart here.

Legend:
zebrafish GALR2a = conditions: ref Kim et al., 2014, Cohen et al., 2020; cited from earlier work
[1] = test system: luteinizing hormone (LH) release; conditions: ewe; ref Lomet et al., 2020; cited from earlier work
human GALR3 = conditions: ref Kim et al., 2014, Cohen et al., 2020; cited from earlier work
GALR1 = conditions: ref Kim et al., 2014, cited from earlier work
[2] = test system: hypothalamic neuropeptides; conditions: orange-spotted grouper; ref Li et al., 2016; cited from earlier work
GALR2 = conditions: mouse; ref Lin et al., 2015; cited from earlier work
zebrafish GALR2b = conditions: ref Kim et al., 2014, Cohen et al., 2020; cited from earlier work
POMC = test: Hypothalamic POMC mRNA; type: in vivo; conditions: chicken
Procedure, shortened: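 3-wk-old male chicks, randomized into four groups (N ≥ 3), given test peptide intravenously at 10, 50 or 100 ng/g BW, or PBS as control. Hypothalami collected 6, 12 and 24 h post-injection. EvaGreen qRT-PCR with melting-curve and agarose-gel specificity checks. mRNA normalised to β-actin and expressed as fold of PBS group. One-way ANOVA with Dunnett's test.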

[3] = cited from earlier work
[4] = test system: hypothalamic neuropeptides; conditions: zebrafish; ref Zheng et al., 2017; cited from earlier work
tilapia GALR2a = conditions: ref Kim et al., 2014, Cohen et al., 2020; cited from earlier work
goldfish = conditions: injection, ref Wong et al., 2013; cited from earlier work
mice = conditions: cited from earlier work
[5] = test system: hypothalamic neuropeptides; conditions: goldfish; ref Wong et al., 2013; cited from earlier work
Siberian sturgeon = conditions: ref Tian et al., 2020, cited from earlier work
tilapia GALR2b = conditions: ref Kim et al., 2014, Cohen et al., 2020; cited from earlier work
human GALR2 = conditions: ref Kim et al., 2014, Cohen et al., 2020; cited from earlier work
Xenopus GALR2b = conditions: ref Kim et al., 2014, Cohen et al., 2020; cited from earlier work
[6] = test system: hypothalamic neuropeptides; conditions: mouse; ref Lv et al., 2020; cited from earlier work
Xenopus GALR3 = conditions: ref Kim et al., 2014, Cohen et al., 2020; cited from earlier work

Substance: SPX: Spexin, novel neuropeptide; mature peptide with 14 amino acid residues, of various species in cited literature
- receptor activation (zebrafish GALR2a): could activate
- basal and KISS-induced luteinizing hormone (LH) release [1]: does not impact
- receptor activation (human GALR3): could activate
- receptor activation (GALR1; GALR1, Cohen et al., 2020): not GALR1
- activation of GALR1 (GALR1): incompetent in activating GALR1
- POMC expression [2]: could elevate POMC expression
- bowel movement via SPX-dependent GALR2 activation (GALR2): could enhance bowel movement
- receptor activation (zebrafish GALR2b): could activate
- POMC mRNA level (in words) (POMC): failed to change the mRNA level of POMC
- body weight ([3]; rodents with diet-induced obesity, ref Walewski et al., 2014): lose weight
- body weight ([3]; rodents, ref Kolodziejski et al., 2021): weight loss
- POMC expression [4]: could elevate POMC expression
- receptor activation (tilapia GALR2a): could activate
- feed consumption (goldfish): observably decreased
- feeding (mice; intraperitoneal (IP) injection, ref Lv et al., 2020, Wong et al., 2021b): feeding inhibition
- feed intake (mice; peripheral, ref Lv et al., 2020): suppresses feed intake
- POMC expression [5]: could elevate POMC expression
- feed consumption (Siberian sturgeon; injection): observably decreased
- feeding (Siberian sturgeon; intraperitoneal (IP) injection): feeding inhibition
- receptor activation (tilapia GALR2b): could activate
- receptor activation (human GALR2): could activate
- receptor activation (Xenopus GALR2b): could activate
- POMC mRNA level [6]: failed to change the mRNA level of POMC
- receptor activation (Xenopus GALR3): could activate
